Experimental data reported in ChEMBL document CHEMBL1641576, “Development of a new class of benzoylpyrrole-based PPARα/γ activators” (Bioorg Med Chem Lett, 2011).
Blank lines part the entries; values can stand above or below the molecule they belong to. Activity calls are given as the source filed them. The calls are words filed in the database; no cut-off is given here.

How the values were obtained:
[1] = biological target: T1, Peroxisome proliferator-activated receptor alpha (Homo sapiens) (UniProt Q07869); experiment: Agonist activity at human PPARalpha ligand binding domain expressed in COS-1 cells co-transfected with Gal4 at 10 uM by luciferase reporter gene assay relative to control; format: cell-based
T1 sequence (whole entry): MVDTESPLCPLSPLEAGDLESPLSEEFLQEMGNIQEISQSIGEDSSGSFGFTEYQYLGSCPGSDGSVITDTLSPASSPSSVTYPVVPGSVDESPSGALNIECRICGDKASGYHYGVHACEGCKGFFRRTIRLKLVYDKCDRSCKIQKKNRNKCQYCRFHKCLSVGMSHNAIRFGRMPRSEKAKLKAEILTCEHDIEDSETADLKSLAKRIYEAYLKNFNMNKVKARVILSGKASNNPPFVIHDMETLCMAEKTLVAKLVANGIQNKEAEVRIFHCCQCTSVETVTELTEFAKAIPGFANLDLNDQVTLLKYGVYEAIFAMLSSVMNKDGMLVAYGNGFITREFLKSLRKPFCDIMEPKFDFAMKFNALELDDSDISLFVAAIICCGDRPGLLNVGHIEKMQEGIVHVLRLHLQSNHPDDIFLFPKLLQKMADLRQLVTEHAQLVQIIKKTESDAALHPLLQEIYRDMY
In short: (§1)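 COS-1 cells were seeded at 5 × 10⁴ cells/well and grown about 24 h at 37 °C under 5% CO₂ in DMEM with 10% charcoal-treated FCS. They were lipofected with a GAL4–PPAR ligand-binding-domain fusion plasmid plus a GAL4-responsive luciferase reporter. Medium was replaced at 4 h with medium containing compound; no-drug controls received 0.1% DMSO final. Cells were lysed after 24 h and luciferase was read. Results are reported as fold induction and EC50.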

Mus musculus [2] = experiment: Toxicity in db/db mouse assessed as increase of body weight at 41 mg/kg administered with chow diet ad for 14 days; format: organism-based; set-up: dose 41 mg/kg; conditions: in vivo, po, 336 h
In short: (§2)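 […] male db/db mice were randomised into four groups and dosed for 14 days through drug admixed in rodent chow; controls received plain chow. Blood glucose, body weight and food intake were monitored. Values are means of 6 animals/group, compared with vehicle by Dunnett's or Student's test.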

Mus musculus [3] = experiment: Antidiabetic activity in db/db mouse assessed as reduction of blood glucose level at 41 mg/kg administered with chow diet ad for 14 days; format: functional, organism-based; set-up: dose 41 mg/kg; in short: as §2
Mus musculus [4] = experiment: Toxicity in db/db mouse assessed as effect on food intake at 41 mg/kg administered with chow diet ad for 14 days; format: organism-based; set-up: dose 41 mg/kg; conditions: in vivo, po, 336 h; in short: as §2
[5] = biological target: T2, Peroxisome proliferator-activated receptor gamma (Homo sapiens) (UniProt P37231); experiment: Agonist activity at human PPARgamma ligand binding domain expressed in COS-1 cells co-transfected with Gal4 by luciferase reporter gene assay relative to pioglitazone; format: cell-based
T2 sequence (whole entry): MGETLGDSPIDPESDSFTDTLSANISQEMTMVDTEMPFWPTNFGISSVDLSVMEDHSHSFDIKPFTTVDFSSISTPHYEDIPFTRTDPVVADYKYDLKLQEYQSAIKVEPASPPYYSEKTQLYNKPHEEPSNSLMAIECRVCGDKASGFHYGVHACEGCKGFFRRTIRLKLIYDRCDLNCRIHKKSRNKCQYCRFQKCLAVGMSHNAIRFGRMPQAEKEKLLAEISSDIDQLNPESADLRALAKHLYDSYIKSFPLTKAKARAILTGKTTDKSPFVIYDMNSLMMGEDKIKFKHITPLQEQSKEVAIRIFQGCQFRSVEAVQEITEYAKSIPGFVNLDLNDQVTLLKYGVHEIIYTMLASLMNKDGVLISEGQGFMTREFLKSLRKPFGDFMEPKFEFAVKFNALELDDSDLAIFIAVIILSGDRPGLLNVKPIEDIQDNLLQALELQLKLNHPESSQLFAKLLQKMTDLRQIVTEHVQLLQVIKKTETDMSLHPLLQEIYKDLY

[6] = biological target: T3, Peroxisome proliferator-activated receptor alpha (Homo sapiens, UniProt Q07869); experiment: Agonist activity at human PPARalpha ligand binding domain expressed in COS-1 cells co-transfected with Gal4 by luciferase reporter gene assay; format: cell-based; in short: as §1
T3 sequence (Q07869 whole entry): T1 sequence (whole entry)

[7] = biological target: T4, Peroxisome proliferator-activated receptor gamma (Homo sapiens, UniProt P37231); experiment: Agonist activity at human PPARgamma ligand binding domain expressed in COS-1 cells co-transfected with Gal4 by luciferase reporter gene assay; format: cell-based
T4 sequence (P37231 whole entry): T2 sequence (whole entry)

Homo sapiens = species: Homo sapiens; experiment: Selectivity ratio, ratio of EC50 for human PPARalpha ligand binding domain to EC50 for human PPARgamma ligand binding domain
[8] = biological target: T1, Peroxisome proliferator-activated receptor alpha (Homo sapiens); experiment: Agonist activity at human PPARalpha ligand binding domain expressed in COS-1 cells co-transfected with Gal4 by luciferase reporter gene assay relative to fenofibric acid; format: cell-based
[9] = Cmax in rat at 10 mg/kg, po; format: ADME, organism-based; set-up: dose 10 mg/kg, route oral; conditions: in vivo
In short: (§3)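 Single oral dose of the sodium salt given to rats. Plasma profile used to derive AUC, Cmax, Tmax and bioavailability.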

[10] = AUC in rat at 10 mg/kg, po; format: ADME, organism-based; set-up: dose 10 mg/kg, route oral; conditions: plasma; in short: as §3
Mus musculus [11] = experiment: Toxicity in db/db mouse assessed as effect on food intake at 15 mg/kg administered with chow diet ad for 14 days; format: organism-based; set-up: dose 15 mg/kg; conditions: in vivo, po, 336 h; in short: as §2
Mus musculus [12] = experiment: Toxicity in db/db mouse assessed as increase of body weight at 15 mg/kg administered with chow diet ad for 14 days; format: organism-based; set-up: dose 15 mg/kg; conditions: in vivo, po, 336 h; in short: as §2
[13] = Tmax in rat at 10 mg/kg, po; format: ADME, organism-based; set-up: dose 10 mg/kg, route oral; conditions: in vivo; in short: as §3
[14] = AUC in rat at 1 mg/kg, iv; format: ADME, organism-based; set-up: dose 1 mg/kg, route intravenous; conditions: plasma
In short: (§4)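 Single intravenous dose of the sodium salt given to rats. Plasma concentrations followed to derive AUC, half-life, plasma clearance and steady-state distribution volume.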

[15] = Clearance in rat at 1 mg/kg, iv; format: ADME, organism-based; set-up: dose 1 mg/kg, route intravenous; conditions: in vivo; in short: as §4
Mus musculus [16] = experiment: Toxicity in db/db mouse assessed as increase of body weight at 141 mg/kg administered with chow diet ad for 14 days; format: organism-based; set-up: dose 141 mg/kg; conditions: in vivo, po, 336 h; in short: as §2
[17] = Volume of distribution at steady state in rat at 1 mg/kg, iv; format: ADME, organism-based; set-up: dose 1 mg/kg, route intravenous; conditions: in vivo, read-out: Vdss; in short: as §4
Mus musculus [18] = experiment: Toxicity in db/db mouse assessed as effect on food intake at 141 mg/kg administered with chow diet ad for 14 days; format: organism-based; set-up: dose 141 mg/kg; conditions: in vivo, po, 336 h; in short: as §2
[19] = Oral bioavailability in rat at 10 mg/kg; format: ADME, organism-based; conditions: in vivo; in short: as §3
[20] = Half life in rat at 1 mg/kg, iv; format: ADME, organism-based; set-up: dose 1 mg/kg, route intravenous; conditions: in vivo; in short: as §4
Mus musculus [21] = experiment: Antidiabetic activity in db/db mouse assessed as reduction of blood glucose level at 141 mg/kg administered with chow diet ad for 14 days; format: functional, organism-based; set-up: dose 141 mg/kg; in short: as §2
[22] = biological target: T5, Peroxisome proliferator-activated receptor alpha (Mus musculus) (UniProt P23204); experiment: Agonist activity at mouse PPARalpha ligand binding domain expressed in COS-1 cells co-transfected with Gal4 by luciferase reporter gene assay relative to fenofibric acid; format: cell-based
T5 sequence (whole entry): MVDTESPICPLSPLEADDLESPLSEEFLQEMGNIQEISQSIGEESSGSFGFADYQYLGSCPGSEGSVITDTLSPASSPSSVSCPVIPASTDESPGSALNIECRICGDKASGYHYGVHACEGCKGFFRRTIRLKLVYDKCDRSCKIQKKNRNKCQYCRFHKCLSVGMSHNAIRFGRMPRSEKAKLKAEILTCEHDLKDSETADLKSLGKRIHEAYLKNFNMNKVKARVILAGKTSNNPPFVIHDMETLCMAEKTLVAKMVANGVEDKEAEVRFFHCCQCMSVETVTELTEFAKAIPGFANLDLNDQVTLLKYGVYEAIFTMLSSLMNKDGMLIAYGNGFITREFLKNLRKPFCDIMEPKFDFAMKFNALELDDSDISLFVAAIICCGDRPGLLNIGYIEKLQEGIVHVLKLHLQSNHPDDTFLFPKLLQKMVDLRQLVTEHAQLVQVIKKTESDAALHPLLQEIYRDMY

[23] = biological target: T6, Peroxisome proliferator-activated receptor alpha (Mus musculus, UniProt P23204); experiment: Agonist activity at mouse PPARalpha ligand binding domain expressed in COS-1 cells co-transfected with Gal4 by luciferase reporter gene assay; format: cell-based; in short: as §1
T6 sequence (P23204 whole entry): T5 sequence (whole entry)

fold change (FC) [1]: 1
SMILES: COc1ccc(C(=O)c2cccn2C/C=C/c2ccccc2CC(=O)O)cc1

Emax [5]: 37% | Emax [8]: 43% | fold change (FC) [1]: 1.6 | EC50 [6]: 21 µM | EC50 [7]: 2 µM | Ratio EC50 (Homo sapiens): 11
SMILES: COc1ccc(C(=O)c2cccn2C/C=C/c2cccc(CC(=O)O)c2)cc1

Emax [5]: 17% | Emax [8]: 37% | fold change (FC) [1]: 5.2 | Ratio EC50 (Homo sapiens): 1.5 | Emax [22]: 25%
SMILES: Cc1ccc(C(=O)c2cccn2C/C=C/c2cccc(OCC(=O)O)c2)cc1 [listing 1 of 2 here]
Activity (Mus musculus [21]): Active

fold change (FC) [1]: 0.8
SMILES: COc1ccc(C(=O)c2cccn2C/C=C/c2ccc(CC(=O)O)cc2)cc1

EC50 [23]: 4.9 µM | EC50 [6]: 1.8 µM | EC50 [7]: 1.2 µM
SMILES: Cc1ccc(C(=O)c2cccn2C/C=C/c2cccc(OCC(=O)O)c2)cc1 [listing 2 of 2 here]

Emax [5]: 16% | Emax [8]: 42% | fold change (FC) [1]: 5.8 | EC50 [6]: 3.7 µM | EC50 [7]: 1.9 µM | Ratio EC50 (Homo sapiens): 1.9
SMILES: COc1ccc(C(=O)c2cccn2C/C=C/c2cccc(OCC(=O)O)c2)cc1

fold change (FC) [1]: 0.8
SMILES: COc1ccc(C(=O)c2cccn2C/C=C/c2ccccc2OCC(=O)O)cc1

fold change (FC) [1]: 3.5
SMILES: COc1ccc(C(=O)c2cccn2C/C=C/c2ccc(OCC(=O)O)cc2)cc1

The next lines start with the molecule.

SMILES: Cc1cccc(C(=O)c2cccn2C/C=C/c2cccc(OCC(=O)O)c2)c1
fold change (FC) [1]: 1.9

SMILES: CCc1ccc(CCOc2ccc(CC3SC(=O)NC3=O)cc2)nc1 (stereo unspecified) [PIOGLITAZONE]
Activity (Mus musculus [2]): Toxic | Activity (Mus musculus [3]): Active | Activity (Mus musculus [4]): Toxic

SMILES: COc1ccc(C(=O)c2cc(C)cn2C/C=C/c2ccc(Cl)cc2C(=O)NS(C)(=O)=O)cc1
Emax [5]: 19% | fold change (FC) [1]: 0.9 | EC50 [6]: > 90 µM | EC50 [7]: 12 µM | Ratio EC50 (Homo sapiens): > 7.5

SMILES: COc1cccc(C(=O)c2cccn2C/C=C/c2cccc(OCC(=O)O)c2)c1
fold change (FC) [1]: 1.4

SMILES: Cc1ccccc1C(=O)c1cccn1C/C=C/c1cccc(OCC(=O)O)c1
fold change (FC) [1]: 1.1

SMILES: COc1ccccc1C(=O)c1cccn1C/C=C/c1cccc(OCC(=O)O)c1
fold change (FC) [1]: 0.9

SMILES: Cc1ccc(C(=O)c2cccn2C/C=C/c2cccc(OCC(=O)[O-])c2)cc1.[Na+]
Cmax [9]: 4300 ng/mL | AUC [10]: 59000 ng·h/mL | Activity (Mus musculus [11]): Non-toxic | Activity (Mus musculus [12]): Non-toxic | Tmax [13]: 4 h | AUC [14]: 14000 ng·h/mL | clearance [15]: 1.2 mL/min/kg | Activity (Mus musculus [16]): Non-toxic | Vd [17]: 0.3 L/kg | Activity (Mus musculus [18]): Non-toxic | bioavailability [19]: 42% | half-life [20]: 3.2 h

SMILES: CC(C)(Oc1ccc(C(=O)c2ccc(Cl)cc2)cc1)C(=O)O [FENOFIBRIC ACID]
fold change (FC) [1]: 5.6 | EC50 [6]: 12 µM
